Results taken from ChEMBL document CHEMBL1148039, “New aporphine alkaloids from guatteria foliosa” (1994).
Calls of active or inactive are those of the source. The rule behind the calls is not given here.

Experiments:
Leishmania donovani [1] = test: Antiprotozoal activity against promastigotes form of Leishmania donovani pp-75 assessed as total lysis of parasites at 100 ug/ml after 24 hrs; assay type: functional, organism-based
How it was run: (§1)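 Promastigotes of each Leishmania strain exposed to test compound at 100 µg/ml, dissolved in DMSO, for 24 h at 28°. Viability judged by direct inverted-microscope observation and scored against controls: 0 no lysis; + less mobile; ++ modified or immobilized; +++ total lysis. Three independent runs.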

Leishmania braziliensis [2] = test: Antiprotozoal activity against promastigotes form of Leishmania braziliensis 2903 assessed as total lysis of parasites at 100 ug/ml after 24 hrs; assay type: functional, organism-based
How it was run: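 Promastigotes exposed to compound (dissolved in DMSO) at 100 µg/ml for 24 h at 28°. Viability judged by direct observation under an inverted microscope and scored as 0 (no lysis), + (less mobile than controls), ++ (modified or immobilized) or +++ (total lysis). Each assay run three times. Glucantime and pentamidine used as control drugs.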

Leishmania amazonensis [3] = test: Antiprotozoal activity against promastigotes form of Leishmania amazonensis H-142 assessed as total lysis of parasites at 100 ug/ml after 24 hrs; assay type: functional, organism-based; how it was run: as §1
Leishmania amazonensis [4] = test: Antiprotozoal activity against promastigotes form of Leishmania amazonensis LV79 assessed as total lysis of parasites at 100 ug/ml after 24 hrs; assay type: functional, organism-based; how it was run: as §1
Leishmania braziliensis [5] = test: Antiprotozoal activity against promastigotes form of Leishmania braziliensis 2903 assessed as immobilized parasites at 100 ug/ml after 24 hrs; assay type: functional, organism-based; how it was run: as §1
Trypanosoma cruzi = test: Antiprotozoal activity against trypomastigotes form of Trypanosoma cruzi Y at 250 ug/ml after 24 hrs; assay type: functional
How it was run: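 Bloodstream trypomastigotes taken from blood of T. cruzi-infected mice and incubated with test compound (DMSO solution) for 24 h at 4°. Parasites then counted. Assay done three times.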

Leishmania donovani [6] = test: Antiprotozoal activity against promastigotes form of Leishmania donovani pp-75 assessed as less mobile parasites at 100 ug/ml after 24 hrs; assay type: functional, organism-based; how it was run: as §1
Leishmania amazonensis [7] = test: Antiprotozoal activity against promastigotes form of Leishmania amazonensis H-142 assessed as less mobile parasites at 100 ug/ml after 24 hrs; assay type: functional, organism-based; how it was run: as §1
Leishmania amazonensis [8] = test: Antiprotozoal activity against promastigotes form of Leishmania amazonensis LV79 assessed as less mobile parasites at 100 ug/ml after 24 hrs; assay type: functional, organism-based; how it was run: as §1
Leishmania donovani [9] = test: Antiprotozoal activity against promastigotes form of Leishmania donovani pp-75 assessed as immobilized parasites at 100 ug/ml after 24 hrs; assay type: functional, organism-based; how it was run: as §1

## MEGLUMINE ANTIMONATE
Leishmania donovani [1]
  Activity: Active
Leishmania braziliensis [2]
  Activity: Active
Leishmania amazonensis [3]
  Activity: Active
Leishmania amazonensis [4]
  Activity: Active

## COc1c(O)c(OC)c2c3c1CCN=C3C(C)(O)c1cc(O)ccc1-2 (stereo not given) [ISOGUATTOUREGIDINE]
Leishmania donovani [1]
  Activity: Active
Leishmania braziliensis [5]
  Activity: Active
Leishmania amazonensis [3]
  Activity: Active
Leishmania amazonensis [4]
  Activity: Active
Trypanosoma cruzi
  Activity: 92%

## COc1c2c3c(c4c1OCO4)-c1ccc(O)cc1C(C)(O)C3=NCC2 (stereo not given)
Trypanosoma cruzi
  Activity: 0%

## N=C(N)c1ccc(OCCCCCOc2ccc(C(=N)N)cc2)cc1
Leishmania donovani [1]
  Activity: Active
Leishmania braziliensis [2]
  Activity: Active
Leishmania amazonensis [3]
  Activity: Active
Leishmania amazonensis [4]
  Activity: Active

## COc1c(O)cc(CCN(C)C)c2ccc3ccccc3c12 [ARGENTININE]
Leishmania donovani [6]
  Activity: Active
Leishmania braziliensis [5]
  Activity: Active
Leishmania amazonensis [7]
  Activity: Active
Leishmania amazonensis [8]
  Activity: Active
Trypanosoma cruzi
  Activity: 81.3%

## COc1cccc2c1-c1c3c(c(OC)c4ccnc(c14)C2=O)OCO3
Trypanosoma cruzi
  Activity: 46.6%

## COc1cc2c(cc1O)C[C@H]1c3cc(O)c(OC)cc3CCN1C2 [COREXIMINE]
Leishmania donovani [9]
  Activity: Active
Leishmania braziliensis [5]
  Activity: Active
Leishmania amazonensis [7]
  Activity: Active
Leishmania amazonensis [8]
  Activity: Active
Trypanosoma cruzi
  Activity: 0%

## COc1c(O)c2c3c(c1OC)-c1ccc(O)cc1C[C@@H]3NCC2
Trypanosoma cruzi
  Activity: 2.55%

## CN(C)c1ccc(C(=C2C=CC(=[N+](C)C)C=C2)c2ccc(N(C)C)cc2)cc1.[Cl-] [GENTIAN VIOLET]
Trypanosoma cruzi
  Activity: 100%

## COc1c(O)c2c3c(c1OC)-c1ccccc1C[C@H]3NCC2
Trypanosoma cruzi
  Activity: 68.2%

## COc1c2c3c(c4c1OCO4)-c1c(O)cccc1C[C@H]3NCC2 [ELMERRILLICINE]
Trypanosoma cruzi
  Activity: 0%

## COc1cccc2c1-c1c3c(c(OC)c4c1[C@@H](C2)NCC4)OCO3
Trypanosoma cruzi
  Activity: 35.7%
